According to ChEMBL document CHEMBL3600295, “Synthesis and biological evaluation of a series of fatty acid amides from Echinacea” (Bioorg Med Chem Lett, 2015):
The source made the active and inactive calls. The calls are words filed in the database; no cut-off is given here.

Key:
RAW264.7 [1] = experiment: Cytotoxicity against mouse RAW264.7 cells at 100 uM incubated for 18 hrs by LDH release assay; format: cell-based; conditions: raw264.7, 18 h
Outline: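 RAW 264.7 murine macrophage-like cells were treated with compound for 18 h. Culture supernatants were then collected and assayed for lactate dehydrogenase activity released from dead or dying cells, using a commercial LDH cytotoxicity kit. Vehicle and lysis-buffer controls were included. Data are means ± SD, n = 2.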

RAW264.7 [2] = experiment: Inhibition of LPS-induced TNFalpha production in mouse RAW264.7 cells at 100 uM incubated for 18 hrs by ELISA method; format: functional; conditions: for inhibition at 100 µM: RAW264.7, 18 h
Outline: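 RAW 264.7 cells were co-treated with compound plus 10 ng/mL LPS (R595) for 18 h. Supernatant TNF-α was measured by commercial ELISA and compared with cells stimulated with LPS only.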

RAW264.7 [3] = experiment: Effect on TNFalpha production in mouse RAW264.7 cells at 100 uM incubated for 18 hrs by ELISA method; format: cell-based; conditions: raw264.7, 18 h
Outline: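 Compound alone, without LPS, was added to RAW 264.7 murine macrophage-like cells and incubated 18 h. TNF-α in culture supernatants was quantified by commercial ELISA and compared with levels from unstimulated cells.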

## CCCCCCCCCCCc1nc(CC(C)C)cs1
RAW264.7 [1]
  Activity: Non-toxic
RAW264.7 [2]
  inhibition: inactive

## CCCCCCCCCCCC(=O)NCC(C)C
RAW264.7 [1]
  Activity: Non-toxic
RAW264.7 [2]
  inhibition: Active
RAW264.7 [3]
  Activity: Non-toxic

## CCCCCC(=O)NCC(C)C
RAW264.7 [1]
  Activity: Non-toxic
RAW264.7 [2]
  inhibition: Active
RAW264.7 [3]
  Activity: Non-toxic

## CCCCCCCCCC(=O)NCC(C)C [TETRAHYDROPELLITORINE]
RAW264.7 [1]
  Activity: Non-toxic
RAW264.7 [2]
  inhibition: Active
RAW264.7 [3]
  Activity: Non-toxic

## CCCCCCCCC/C=C/C(=O)NCC(C)CC (stereo not drawn)
RAW264.7 [1]
  Activity: Toxic
RAW264.7 [2]
  inhibition: Active
RAW264.7 [3]
  Activity: Non-toxic

## CCCC(=O)NCC(C)C
RAW264.7 [1]
  Activity: Non-toxic
RAW264.7 [2]
  inhibition: Active
RAW264.7 [3]
  Activity: Non-toxic

## CCCCCCCCC/C=C/C(=O)NCc1ccccc1
RAW264.7 [1]
  Activity: Non-toxic
RAW264.7 [2]
  inhibition at 100 µM: 29.8%
RAW264.7 [3]
  Activity: Non-toxic

## CCCCCCCCCCCC(=O)NCc1ccccc1 [N-BENZYLDODECANAMIDE]
RAW264.7 [1]
  Activity: Non-toxic
RAW264.7 [2]
  inhibition at 100 µM: 32.4%
RAW264.7 [3]
  Activity: Non-toxic

## CCCCCCCC(=O)NCC(C)C
RAW264.7 [1]
  Activity: Non-toxic
RAW264.7 [2]
  inhibition: Active
RAW264.7 [3]
  Activity: Non-toxic

## CCCCCCCCCCCC(=O)NCC(C)CC (stereo not drawn)
RAW264.7 [1]
  Activity: Non-toxic
RAW264.7 [2]
  inhibition: Active
RAW264.7 [3]
  Activity: Non-toxic

## CCCCCCC/C=C/C=C/C(=O)NCC(C)C
RAW264.7 [1]
  Activity: Non-toxic
RAW264.7 [2]
  inhibition: Active
RAW264.7 [3]
  Activity: Non-toxic

## CCCCCCCCCCCCNCC(C)C
RAW264.7 [1]
  Activity: Toxic
RAW264.7 [2]
  inhibition at 100 µM: 99.8%
RAW264.7 [3]
  Activity: Non-toxic

## CCCCCCCCC/C=C/C(=O)NCC(C)C
RAW264.7 [1]
  Activity: Non-toxic
RAW264.7 [2]
  inhibition: Active
RAW264.7 [3]
  Activity: Non-toxic

## CCCCCCCCCCCc1nc(C(C)C)cs1
RAW264.7 [1]
  Activity: Non-toxic
RAW264.7 [2]
  inhibition: inactive

## CCCCCCCCCCCC(=O)NCCCCCC
RAW264.7 [1]
  Activity: Non-toxic
RAW264.7 [2]
  inhibition: Active
RAW264.7 [3]
  Activity: Non-toxic
